Measured values taken from ChEMBL document CHEMBL1144211, “Overcoming hERG issues for brain-penetrating cathepsin S inhibitors: 2-cyanopyrimidines. Part 2” (Bioorg Med Chem Lett, 2008).

experiment: Plasma concentration in Sprague-Dawley rat at 10 mg/kg, po after 1 hr; assay type: ADME, organism-based; set-up: dose 10 mg/kg, route oral; conditions: not given
Procedure, shortened: (§1)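 Sprague–Dawley rats received a single oral dose of 10 mg/kg. Plasma and brain concentrations (nM) were measured at 1 h and 3 h after dosing. Values are means of n = 3.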

Structure (SMILES)	concentration at 1 h [nM]
CNC(=O)c1c(NCC2CCC3(CCC3)CC2)nc(C#N)nc1OCC1CCNCC1	28
CNC(=O)c1c(NCC2CCC3(CCC3)CC2)nc(C#N)nc1OCCO	283

Continued, values first:

concentration at 1 h [nM]	Structure (SMILES)
346	CNC(=O)c1c(NCC2CCC3(CCC3)CC2)nc(C#N)nc1OCC1CCN(C)CC1
191	CNC(=O)c1c(NCC2CCC3(CCC3)CC2)nc(C#N)nc1OCC1CCN(C(C)C)CC1
169	CNC(=O)c1c(NCC2CCC3(CCC3)CC2)nc(C#N)nc1OCC1CCN(C(C)=O)CC1

experiment: Plasma concentration in Sprague-Dawley rat at 10 mg/kg, po after 3 hrs; assay type: ADME, organism-based; set-up: dose 10 mg/kg, route oral; conditions: not given; procedure, shortened: as §1

Structure (SMILES)	concentration at 3 h [nM]
CNC(=O)c1c(NCC2CCC3(CCC3)CC2)nc(C#N)nc1OCC1CCNCC1	61
CNC(=O)c1c(NCC2CCC3(CCC3)CC2)nc(C#N)nc1OC1CC(C)(C)NC(C)(C)C1	287
CNC(=O)c1c(NCC2CCC3(CCC3)CC2)nc(C#N)nc1OCCO	170

The remaining lines, values ahead:

concentration at 3 h [nM]	Structure (SMILES)
308	CNC(=O)c1c(NCC2CCC3(CCC3)CC2)nc(C#N)nc1OCC1CCN(C)CC1
381	CNC(=O)c1c(NCC2CCC3(CCC3)CC2)nc(C#N)nc1OCC1CCN(C(C)C)CC1
80	CNC(=O)c1c(NCC2CCC3(CCC3)CC2)nc(C#N)nc1OCC1CCN(C(C)=O)CC1

experiment: Drug level in Sprague-Dawley rat brain at 10 mg/kg, po after 1 hr; assay type: ADME, organism-based; set-up: dose 10 mg/kg, route oral; conditions: read-out: Drug uptake; procedure, shortened: as §1

Structure (SMILES)	concentration at 1 h [nM]
CNC(=O)c1c(NCC2CCC3(CCC3)CC2)nc(C#N)nc1OCC1CCNCC1	< 13
CNC(=O)c1c(NCC2CCC3(CCC3)CC2)nc(C#N)nc1OCCO	692

More lines, now with the values ahead:

concentration at 1 h [nM]	Structure (SMILES)
124	CNC(=O)c1c(NCC2CCC3(CCC3)CC2)nc(C#N)nc1OCC1CCN(C)CC1
67	CNC(=O)c1c(NCC2CCC3(CCC3)CC2)nc(C#N)nc1OCC1CCN(C(C)C)CC1
27	CNC(=O)c1c(NCC2CCC3(CCC3)CC2)nc(C#N)nc1OCC1CCN(C(C)=O)CC1

experiment: Drug level in Sprague-Dawley rat brain at 10 mg/kg, po after 3 hrs; assay type: ADME, organism-based; set-up: dose 10 mg/kg, route oral; conditions: read-out: Drug uptake; procedure, shortened: as §1

Structure (SMILES)	concentration at 3 h [nM]
CNC(=O)c1c(NCC2CCC3(CCC3)CC2)nc(C#N)nc1OCC1CCNCC1	< 13
CNC(=O)c1c(NCC2CCC3(CCC3)CC2)nc(C#N)nc1OC1CC(C)(C)NC(C)(C)C1	164
CNC(=O)c1c(NCC2CCC3(CCC3)CC2)nc(C#N)nc1OCCO	849

Results, then the compound that gave them:

concentration at 3 h [nM]	Structure (SMILES)
718	CNC(=O)c1c(NCC2CCC3(CCC3)CC2)nc(C#N)nc1OCC1CCN(C)CC1
455	CNC(=O)c1c(NCC2CCC3(CCC3)CC2)nc(C#N)nc1OCC1CCN(C(C)C)CC1
< 13	CNC(=O)c1c(NCC2CCC3(CCC3)CC2)nc(C#N)nc1OCC1CCN(C(C)=O)CC1

experiment: Cmax in Sprague-Dawley rat at 10 mg/kg, po; assay type: ADME, organism-based; set-up: dose 10 mg/kg, route oral; conditions: in vivo
Procedure, shortened: (§2)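 PK parameters in male Sprague–Dawley rats after intravenous dosing at 1 mg/kg and after oral dosing. Parameters derived were Vdss, apparent half-life, oral Cmax and estimated bioavailability.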

Cmax [nM]	Structure (SMILES)
461	CNC(=O)c1c(NCC2CCC3(CCC3)CC2)nc(C#N)nc1OCC1CCN(C)CC1
298	CNC(=O)c1c(NCC2CCC3(CCC3)CC2)nc(C#N)nc1OCC1CCN(C(C)C)CC1
907	CNC(=O)c1c(NCC2CCC3(CCC3)CC2)nc(C#N)nc1OCCO

experiment: Plasma clearance in Sprague-Dawley rat at 1 mg/kg, iv or 10 mg/kg, po; assay type: ADME, organism-based; conditions: not given

clearance [mL/min/kg]	Structure (SMILES)
18.3	CNC(=O)c1c(NCC2CCC3(CCC3)CC2)nc(C#N)nc1OCC1CCN(C)CC1
10	CNC(=O)c1c(NCC2CCC3(CCC3)CC2)nc(C#N)nc1OCC1CCN(C(C)C)CC1
25	CNC(=O)c1c(NCC2CCC3(CCC3)CC2)nc(C#N)nc1OCCO

experiment: Half life in Sprague-Dawley rat at 1 mg/kg, iv; assay type: ADME, organism-based; set-up: dose 1 mg/kg, route intravenous; conditions: in vivo; procedure, shortened: as §2

half-life [h]	Structure (SMILES)
6.7	CNC(=O)c1c(NCC2CCC3(CCC3)CC2)nc(C#N)nc1OCC1CCN(C)CC1
11.8	CNC(=O)c1c(NCC2CCC3(CCC3)CC2)nc(C#N)nc1OCC1CCN(C(C)C)CC1
1.5	CNC(=O)c1c(NCC2CCC3(CCC3)CC2)nc(C#N)nc1OCCO

experiment: Oral bioavailability in Sprague-Dawley rat at 10 mg/kg; assay type: ADME, organism-based; conditions: in vivo; procedure, shortened: as §2

bioavailability [%]	Structure (SMILES)
40	CNC(=O)c1c(NCC2CCC3(CCC3)CC2)nc(C#N)nc1OCC1CCN(C)CC1
24	CNC(=O)c1c(NCC2CCC3(CCC3)CC2)nc(C#N)nc1OCC1CCN(C(C)C)CC1
14	CNC(=O)c1c(NCC2CCC3(CCC3)CC2)nc(C#N)nc1OCCO

experiment: AUC in Sprague-Dawley rat at 10 mg/kg, po; assay type: ADME, organism-based; set-up: dose 10 mg/kg, route oral; conditions: plasma

AUC [µM·h]	Structure (SMILES)
8.24	CNC(=O)c1c(NCC2CCC3(CCC3)CC2)nc(C#N)nc1OCC1CCN(C)CC1
8.08	CNC(=O)c1c(NCC2CCC3(CCC3)CC2)nc(C#N)nc1OCC1CCN(C(C)C)CC1
2.5	CNC(=O)c1c(NCC2CCC3(CCC3)CC2)nc(C#N)nc1OCCO

experiment: Volume of distribution at steady state in Sprague-Dawley rat at 1 mg/kg, iv; assay type: ADME, organism-based; set-up: dose 1 mg/kg, route intravenous; conditions: in vivo, read-out: Vdss; procedure, shortened: as §2

Vd [L/kg]	Structure (SMILES)
9.8	CNC(=O)c1c(NCC2CCC3(CCC3)CC2)nc(C#N)nc1OCC1CCN(C)CC1
9.3	CNC(=O)c1c(NCC2CCC3(CCC3)CC2)nc(C#N)nc1OCC1CCN(C(C)C)CC1
1.2	CNC(=O)c1c(NCC2CCC3(CCC3)CC2)nc(C#N)nc1OCCO
